PP5 primary = PP5 (human) phosphatase inhibition | P53041 | hit rate 0.18% among 320,000 | inhibition, % at 6.7 µM | purified PP5c, OMFP substrate fluorescence;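 active means inhibition above the campaign's mean inhibition across all tested compounds plus 3 SD, cut at about 9.5% in these data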;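 further: 0% = DMSO only and 100% = 100 µM cantharidin control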
PP1 inh = blocks human PP1-alpha phosphatase, a PP5 counter-screen. purified PP1alpha, OMFP fluorescence. inhibition, % at 6.7 µM. hit rate 0.9% among 320,000;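 active means inhibition above the mean inhibition of all tested compounds plus 3 SD, computed separately for each screening campaign, cut at about 15% in these data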
Target sequence (P62136 whole entry, looked up): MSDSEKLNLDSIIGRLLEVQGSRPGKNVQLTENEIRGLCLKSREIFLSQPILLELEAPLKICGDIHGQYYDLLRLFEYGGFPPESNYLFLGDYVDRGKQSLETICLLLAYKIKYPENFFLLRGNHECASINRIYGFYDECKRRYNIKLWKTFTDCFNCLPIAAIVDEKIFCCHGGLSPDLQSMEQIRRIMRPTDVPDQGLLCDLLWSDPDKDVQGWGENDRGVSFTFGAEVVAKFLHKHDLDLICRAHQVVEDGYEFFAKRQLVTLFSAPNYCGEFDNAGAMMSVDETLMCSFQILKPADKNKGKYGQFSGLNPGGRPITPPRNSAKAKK
EBNA-1 inhibitor = blocks EBNA-1 binding to DNA; EBNA-1 DNA binding, fluorescence polarization; inhibition, % at 14.8 µM; hit rate 0.34% among 300,000; AID 1950; in the data active means inhibition above about 28%
ZTA counter = counter-screen for EBNA-1 inhibitors: inhibitors of Epstein-Barr virus ZTA | P03206 | ZTA-DNA binding, fluorescence polarization | hit rate 0.15% among 320,000 | AID 2234 | inhibition, % at 11 µM; in the data active means inhibition above about 33%
Target sequence (P03206 whole entry, looked up): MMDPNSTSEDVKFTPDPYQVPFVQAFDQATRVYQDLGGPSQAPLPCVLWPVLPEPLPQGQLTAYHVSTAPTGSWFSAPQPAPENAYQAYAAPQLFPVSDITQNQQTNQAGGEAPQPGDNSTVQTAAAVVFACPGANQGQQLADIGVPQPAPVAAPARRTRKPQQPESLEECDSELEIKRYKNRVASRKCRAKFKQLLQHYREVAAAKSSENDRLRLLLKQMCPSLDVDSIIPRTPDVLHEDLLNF
core dimer inh = HCV core protein dimerization inhibition. TR-FRET GST/Flag-core106 dimerization, 1536-well. inhibition, % at 5 µM. hit rate 0.33% among 300,000;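 active means inhibition above the mean of all tested compounds plus 3 SD, set per screening campaign, cut at about 45% in these data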
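test system = GST/Flag-tagged HCV core106 proteins | probe or stimulus = Eu donor and XL665 acceptor anti-tag antibodies | times = compound-protein-antibody incubation 4 h at 22.5 °C | signal = TR-FRET, excitation 340 nm, emission 617 and 671 nm | measure = percent inhibition of core106 dimerization signal | controls = wells lacking GST-core106 and wells with excess unlabelled core106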
An asterisk follows results filed as active; . = no result given; + = active, no number. Most compounds without a hit are left out; they make up all but 1.7% or so of the library.

SMILES | PP5 primary | PP1 inh | EBNA-1 inhibitor | ZTA counter | core dimer inh
CC1(C2CC2)NC(=O)N(CC(=O)Nc2ccc(F)cc2F)C1=O (stereo not given) | 1.6 | -1.3 | . | 9.9 | .
O=C(Cn1c2ccccc2c(=O)c2ccccc21)N/N=C/c1cc([N+](=O)[O-])ccc1N1CCCCCC1 | 2.5 | 3.5 | -5.4 | -4.5 | 65.2*
Cc1cc(C)n(-c2ccc(NC(=O)C3CCCCN3C(=O)c3ccc(C)s3)cc2)n1 (stereo not given) | 0.6 | 0.1 | -7.1 | 2.8 | 6.4
CN(C)S(=O)(=O)c1ccc(NC(=O)Cc2ccc(S(=O)(=O)N3CCOCC3)s2)cc1 | 2.6 | 0.5 | -8.4 | -19.9 | 48.6*
COc1ccc(C(C(=O)NCCC(C)C)N(CCO)C(=O)c2snc(C(N)=O)c2N)cc1 (stereo not given) | 2.6 | -3.1 | -15.4 | -12.8 | -7.3
CCOc1ccc(C2C(C#N)=C(N)SC(N)=C2C#N)cc1OCC | -1.4 | -1.4 | 15.4 | 18.1 | 57.9*
O=c1cc(O)c2sc3nc(-c4cccnc4)cc(C(F)(F)F)c3c2[nH]1 | 2.8 | 17.5* | 9.7 | 2.6 | 15.3
CCSc1ncccc1C(=O)N[C@@H](CCSC)C(=O)OC | 2.0 | 4.9 | -0.1 | 7.5 | 2.3
COc1ccccc1OCC(=O)Nc1oc(-c2ccccc2)c(-c2ccccc2)c1C#N | 2.9 | 8.7 | -11.4 | -16.9 | 28.6
COc1ccc(OC)c(NC(=O)Nc2cc(NC(=O)Nc3cc(OC)ccc3OC)c(C)nc2C)c1 | -1.8 | 13.3 | 4.2 | 21.2 | 3.6
Oc1ccc(CN2CCc3ccccc3C2)c2cccnc12 | 9.5 | 15.2* | -5.6 | 20.1 | 2.2
COc1ccc(/C=N\NS(=O)(=O)c2ccc(Cl)cc2)cc1COc1ccccc1[N+](=O)[O-] | 2.0 | -0.8 | 10.7 | -4.7 | 47.2*
N[C@@H](Cc1cc(I)c(Oc2cc(I)c(O)c(I)c2)c(I)c1)C(=O)O | 0.6 | 16.5* | 11.4 | 15.2 | -40.3
COCc1c(C(=O)NCc2ccccc2CN2CCCC2)oc2ccccc12 | 2.2 | 8.4 | . | -24.0 | .
CCN1CCN=C1Nc1ccccc1 | -0.1 | 1.9 | 0.1 | 0.2 | 6.0
COc1ccc2nc(Cl)c(/C=N/Nc3ccccn3)cc2c1 | -1.6 | 15.9* | -2.4 | 0.0 | -0.7
COCCCNC(=S)Nc1ccc(CC(=O)O)cc1 | -0.9 | 1.1 | 10.6 | -0.7 | -11.7
O=C(CSC1=N/C(=C/c2ccco2)C(=O)N1c1ccc(OC(F)F)cc1)NC1CCS(=O)(=O)C1 (stereo not given) | -1.7 | -4.2 | -2.3 | 1.3 | 12.5
Cc1ccc(-c2cc(C(=O)NC3=NCCS3)c3cc(Br)ccc3n2)o1 | 4.2 | 19.4* | -0.4 | 2.0 | 51.4*
CCOC(=O)C1(C)C=C(Nc2ccc(OCC)cc2)C(=O)N1c1ccccc1 (stereo not given) | 4.0 | -3.5 | 0.3 | -11.2 | 6.3
CC(=O)c1ccc(NC(=O)CSc2nnc(-c3ccco3)c(-c3ccco3)n2)cc1 | 2.4 | 2.7 | -7.0 | 5.5 | 36.1
COc1cccc(-c2nn3c(-c4ccccn4)nnc3s2)c1 | -1.1 | 16.8* | 6.6 | -20.2 | 3.5
CC(=O)c1ccc(CC2SC(N)=NC2=O)cc1 (stereo not given) | -3.1 | 15.6* | -7.2 | 5.9 | -22.6
Cn1c(NCCCN2CCOCC2)nc2c1c(=O)n(Cc1ccc(Cl)c(Cl)c1)c(=O)n2C | 5.0 | -6.2 | 13.4 | -15.3 | -2.0
S=C(NCc1ccccc1)N1CCN(C(=S)NCc2ccccc2)CC1 | 1.4 | -0.4 | . | 26.8 | .
SMILES | PP5 primary | PP1 inh | EBNA-1 inhibitor | ZTA counter | core dimer inh
CCOc1ccc(Nc2oc(-c3ccccc3Cl)nc2C#N)cc1 | 0.3 | 17.2* | 4.0 | -3.1 | -0.6
N=C1/C(=C/c2coc3ccccc3c2=O)C(=O)N=C2SC(c3ccco3)=NN12 | -0.9 | 2.6 | 3.0 | 10.7 | -3.6
COc1ccc(C2C(C(=O)c3cccs3)=C(O)C(=O)N2c2cccc(C)n2)cc1 (stereo not given) | 2.1 | 12.1 | 8.9 | -11.3 | 1.6
COc1ccc(Cl)cc1-n1c(=S)sc2c(=O)[nH]c(SCC(=O)C(C)(C)C)nc21 | 3.0 | 16.8* | 7.2 | 14.2 | 12.4
CCCCN(C(=O)NC(=O)Nc1ccc(C)cn1)S(C)(=O)=O | 1.4 | -0.7 | -3.6 | 5.2 | -17.4
O=C(COc1ccc2ccccc2c1)NNC(=O)Nc1ccccc1F | 4.8 | 1.8 | 4.3 | -2.0 | 5.5
CCn1cc(C(=O)O)c(=O)c2cc(F)c(N3CCN(C(=S)NC(=O)c4c(OC)cccc4OC)CC3)cc21 | 1.7 | 12.6 | -6.0 | 3.5 | -8.8
Cc1cccc(Cc2cnc(NC(=O)CN3C(=O)/C(=C/c4ccccc4)SC3=S)s2)c1 | -0.3 | 13.7 | -8.1 | -2.5 | 62.3*
CC1(C)S[C@@H]2[C@H](NC(=O)C(NC(=O)N3CCNC3=O)c3ccccc3)C(=O)N2[C@H]1C(=O)O (stereo not given in full) | 0.3 | -1.2 | 3.1 | -11.1 | 3.4
Cc1ccc2nc(-c3ccccc3)cc(C(=O)N3CCN(S(=O)(=O)c4c(C)noc4C)CC3)c2c1 | 5.9 | -4.6 | . | 1.6 | .
CCOc1ccc(C2C3=C(Nc4nc(N)[nH]c(=O)c42)c2ccccc2C3=O)cc1 (stereo not given) | 0.6 | 1.9 | 0.1 | 3.1 | -24.1
O=C(c1ccc2c(=O)n(-c3ccccc3)c(=O)[nH]c2c1)N1CCCCC1 | 1.4 | -3.9 | 5.7 | -10.7 | 0.6
Cc1ccc(C(=O)C2=C(O)C(=O)N(Cc3cccnc3)C2c2ccc(Br)cc2)o1 (stereo not given) | 2.8 | 18.7* | 1.7 | -5.2 | -2.1
Cc1cccc(-c2cc3c(N=O)c4ccccc4c-3n[nH]2)c1 | -1.5 | -2.2 | 29.7* | -6.2 | 3.1
Cc1occc1C(=O)Nc1nnc(-c2cccs2)s1 | 0.8 | 2.4 | 0.3 | 5.5 | 0.7
Nc1nc2nc(SCC(=O)N3CCCc4ccccc43)[nH]c2c(=O)[nH]1 | -0.7 | 15.2* | 1.9 | -14.1 | -4.2
O=C(CSc1ccc(Cl)cc1)Nc1ccc(N2CCN(C(=O)c3ccc(Cl)cc3)CC2)cc1 | 0.0 | -2.3 | 15.3 | -4.3 | 32.4
CCOc1ccc(C2C(C#N)=C(N)SC(N)=C2C#N)cc1OC | 0.2 | -0.1 | -1.6 | 20.6 | 57.2*
CCCCc1cc(=O)oc2c(C)c(OCC(=O)N3C[C@H]4C[C@@H](C3)c3cccc(=O)n3C4)ccc12 | 5.3 | 17.1* | -8.5 | -15.7 | -0.3
O=C(COC(=O)Cc1ccc(S(=O)(=O)N2CCCCC2)s1)Nc1ccc2c(c1)OCO2 | -0.7 | 6.6 | 10.2 | -1.4 | 62.8*
Cc1cc(C)c2nc(-c3ccccn3)cc(C(=O)NCc3ccco3)c2c1 | 0.3 | -0.1 | -0.1 | 14.9 | 68.9*
Cc1ccc2cc(C#N)c(NCc3ccccc3)nc2c1 | -0.6 | -1.1 | 12.7 | 7.5 | 48.3*
CCC(C)Sc1ccc(-c2nc3ccc(C)cn3c2NCc2ccccc2)cc1OC (stereo not given) | 7.0 | 12.3 | -3.2 | -7.2 | -7.2
COc1cccc(/C=N/NC(=O)c2cc(-c3cccn3C)n[nH]2)c1O | 3.4 | 16.4* | -9.7 | -3.3 | -10.5
Cc1cc(C(=O)CSc2nc3ccccc3n2CCC#N)c(C)n1Cc1cccs1 | 0.5 | 10.5 | 34.1* | 16.5 | 11.2

Screening results from PubChem BioAssay.
